The source made the active and inactive calls. The rule behind the calls is not given here.
Legend:
[1] = tested on: A549; assay: Selectivity ratio of IC50 for human A549 cells to IC50 for human MIAPaCa2 cells; assay type: functional
[2] = molecular target: T1, Voltage-dependent T-type calcium channel subunit alpha-1G (Homo sapiens, UniProt O43497); assay: Inhibition of T-type CaV3.1 channel (unknown origin) expressed in HEK293 cells assessed as inhibition of calcium current at 1 uM by whole cell patch-clamp method; assay type: cell-based
T1 sequence (O43497 whole entry): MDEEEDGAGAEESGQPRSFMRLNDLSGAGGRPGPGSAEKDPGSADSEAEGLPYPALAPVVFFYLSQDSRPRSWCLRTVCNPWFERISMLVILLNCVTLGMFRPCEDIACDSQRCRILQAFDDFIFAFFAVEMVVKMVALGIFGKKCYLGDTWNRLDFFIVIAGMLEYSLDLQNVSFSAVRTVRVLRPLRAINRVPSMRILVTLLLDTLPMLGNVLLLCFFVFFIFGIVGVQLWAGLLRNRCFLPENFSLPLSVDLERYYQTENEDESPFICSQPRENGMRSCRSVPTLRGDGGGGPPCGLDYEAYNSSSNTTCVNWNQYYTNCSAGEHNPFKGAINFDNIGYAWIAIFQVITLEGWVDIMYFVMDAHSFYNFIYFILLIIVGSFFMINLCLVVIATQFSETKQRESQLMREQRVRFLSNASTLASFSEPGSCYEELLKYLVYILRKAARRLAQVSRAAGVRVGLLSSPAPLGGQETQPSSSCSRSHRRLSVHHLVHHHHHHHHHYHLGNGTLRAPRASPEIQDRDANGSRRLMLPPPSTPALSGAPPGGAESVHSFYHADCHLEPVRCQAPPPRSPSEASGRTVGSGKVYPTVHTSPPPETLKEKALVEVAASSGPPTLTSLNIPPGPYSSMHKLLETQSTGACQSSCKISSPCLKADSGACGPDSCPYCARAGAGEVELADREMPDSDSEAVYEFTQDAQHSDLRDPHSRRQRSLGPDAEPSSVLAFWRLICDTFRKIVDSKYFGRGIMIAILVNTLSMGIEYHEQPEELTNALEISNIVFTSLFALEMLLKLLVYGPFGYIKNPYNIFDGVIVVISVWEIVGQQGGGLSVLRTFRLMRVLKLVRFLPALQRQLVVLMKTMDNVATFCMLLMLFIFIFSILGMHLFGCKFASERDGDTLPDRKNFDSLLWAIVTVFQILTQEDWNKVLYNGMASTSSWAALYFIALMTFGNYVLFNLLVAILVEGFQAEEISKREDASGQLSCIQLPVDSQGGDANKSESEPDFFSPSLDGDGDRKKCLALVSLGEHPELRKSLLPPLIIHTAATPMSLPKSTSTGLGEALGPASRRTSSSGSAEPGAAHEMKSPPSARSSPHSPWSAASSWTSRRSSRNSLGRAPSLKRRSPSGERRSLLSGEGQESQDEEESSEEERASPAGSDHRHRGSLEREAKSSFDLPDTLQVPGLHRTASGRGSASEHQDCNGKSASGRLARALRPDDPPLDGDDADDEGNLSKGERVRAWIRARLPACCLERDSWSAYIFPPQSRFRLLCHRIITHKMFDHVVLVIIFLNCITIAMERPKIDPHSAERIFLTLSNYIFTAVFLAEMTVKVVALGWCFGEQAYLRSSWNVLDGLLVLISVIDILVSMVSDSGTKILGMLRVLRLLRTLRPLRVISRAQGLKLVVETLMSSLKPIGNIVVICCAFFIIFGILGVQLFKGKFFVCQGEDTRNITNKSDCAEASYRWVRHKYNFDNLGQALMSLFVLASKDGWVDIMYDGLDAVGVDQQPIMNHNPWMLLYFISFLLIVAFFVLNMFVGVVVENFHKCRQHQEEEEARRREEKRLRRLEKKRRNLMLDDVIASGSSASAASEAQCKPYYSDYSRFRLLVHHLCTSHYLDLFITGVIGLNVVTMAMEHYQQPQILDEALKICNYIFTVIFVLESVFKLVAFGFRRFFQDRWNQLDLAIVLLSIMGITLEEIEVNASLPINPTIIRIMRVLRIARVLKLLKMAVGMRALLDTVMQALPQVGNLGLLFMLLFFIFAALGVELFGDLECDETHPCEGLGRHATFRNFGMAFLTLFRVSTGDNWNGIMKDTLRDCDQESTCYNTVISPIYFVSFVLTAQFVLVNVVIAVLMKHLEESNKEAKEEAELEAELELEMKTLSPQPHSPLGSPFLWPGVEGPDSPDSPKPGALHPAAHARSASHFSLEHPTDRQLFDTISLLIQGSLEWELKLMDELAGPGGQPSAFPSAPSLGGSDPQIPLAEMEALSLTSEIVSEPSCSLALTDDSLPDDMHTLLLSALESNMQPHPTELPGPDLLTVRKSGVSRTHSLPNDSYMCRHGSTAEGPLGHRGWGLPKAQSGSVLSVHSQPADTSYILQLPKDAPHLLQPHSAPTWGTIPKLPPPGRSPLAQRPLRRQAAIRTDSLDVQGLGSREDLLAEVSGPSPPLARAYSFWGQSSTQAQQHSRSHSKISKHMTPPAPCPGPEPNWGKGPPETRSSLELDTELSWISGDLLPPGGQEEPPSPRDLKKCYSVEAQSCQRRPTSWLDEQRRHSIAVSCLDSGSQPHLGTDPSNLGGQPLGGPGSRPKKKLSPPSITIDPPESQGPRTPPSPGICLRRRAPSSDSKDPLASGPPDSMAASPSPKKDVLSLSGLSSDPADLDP

[3] = tested on: A549; assay: Cytotoxicity against human A549 cells after 48 hrs by MTT assay; assay type: functional, cell-based; conditions: for IC50: A549, 48 h
How it was run: (§1)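 Cells seeded and grown 24 h, then exposed 48 h to a range of concentrations in DMSO (final 0.1%), with vehicle controls at equal DMSO. Medium replaced with 0.5 mg/mL MTT in RPMI with 10% FBS for 2 h at 37 °C, reduced dye dissolved in DMSO, absorbance read at 540 nm. Triplicates; IC50 from dose–response.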

[4] = (§2) Cytotoxicity against human MIAPaCa2 cells after 48 hrs by MTT assay; assay type: functional, cell-based; conditions: MIA PaCa-2, 48 h; how it was run: as §1
[5] = tested on: A549; assay: Cell cycle arrest in human A549 cells assessed as accumulation at S phase at 5 uM after 24 hrs by flow cytometry (reference value: 17.6 %); assay type: functional
[6] = tested on: A549; assay: Induction of apoptosis in human A549 cells assessed as late apoptotic cells at 5 uM after 24 hrs by annexin V/PI staining-based FACS analysis (reference value: 3.5 %)
[7] = tested on: A549; assay: Induction of apoptosis in human A549 cells assessed as late apoptotic cells at 1 uM after 24 hrs by annexin V/PI staining-based FACS analysis (reference value: 3.5 %)
[8] = tested on: A549; assay: Induction of apoptosis in human A549 cells assessed as viable cells at 5 uM after 24 hrs by annexin V/PI staining-based FACS analysis (reference value: 91.1 %); conditions: A549, 24 h
[9] = tested on: A549; assay: Induction of apoptosis in human A549 cells assessed as early apoptotic cells at 3 uM after 24 hrs by annexin V/PI staining-based FACS analysis (reference value: 2.6 %)
[10] = tested on: A549; assay: Induction of apoptosis in human A549 cells assessed as reduction in pro-caspase-9 expression at 5 uM after 24 hrs by Western blot analysis; assay type: functional, cell-based
How it was run: (§3)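 Cells treated 24 h without compound or at 1, 3 or 5 µM. Pro-caspase-3, pro-caspase-9 and PARP cleavage assessed by Western blot.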

[11] = tested on: A549; assay: Cell cycle arrest in human A549 cells assessed as accumulation at sub-G1 phase at 5 uM after 24 hrs by flow cytometry (reference value: 7.8 %); assay type: functional
[12] = tested on: A549; assay: Induction of apoptosis in human A549 cells assessed as late apoptotic cells at 3 uM after 24 hrs by annexin V/PI staining-based FACS analysis (reference value: 3.5 %)
[13] = tested on: A549; assay: Ratio of KYS05090 IC50 to compound IC50 for human A549 cells after 48 hrs by MTT assay; assay type: functional
[14] = tested on: A549; assay: Induction of apoptosis in human A549 cells assessed as reduction in pro-caspase-3 expression at 5 uM after 24 hrs by Western blot analysis; assay type: functional, cell-based; how it was run: as §3
[15] = tested on: A549; assay: Cell cycle arrest in human A549 cells assessed as accumulation at S phase at 5 uM after 48 hrs by flow cytometry (reference value: 12.0 %); assay type: functional
[16] = tested on: A549; assay: Induction of apoptosis in human A549 cells assessed as early apoptotic cells at 5 uM after 24 hrs by annexin V/PI staining-based FACS analysis (reference value: 2.6 %)
[17] = tested on: A549; assay: Induction of apoptosis in human A549 cells assessed as necrotic cells at 5 uM after 24 hrs by annexin V/PI staining-based FACS analysis (reference value: 2.8 %)
[18] = tested on: A549; assay: Cell cycle arrest in human A549 cells assessed as accumulation at G0/G1 phase at 5 uM after 48 hrs by flow cytometry (reference value: 57.8 %); assay type: functional
[19] = tested on: A549; assay: Induction of apoptosis in human A549 cells assessed as viable cells at 3 uM after 24 hrs by annexin V/PI staining-based FACS analysis (reference value: 91.1 %); conditions: A549, 24 h
[20] = tested on: MIA PaCa-2; assay: as §2; assay type: functional, cell-based; how it was run: as §1
[21] = tested on: A549; assay: Induction of apoptosis in human A549 cells assessed as necrotic cells at 1 uM after 24 hrs by annexin V/PI staining-based FACS analysis (reference value: 2.8 %)
[22] = tested on: A549; assay: Induction of apoptosis in human A549 cells assessed as increase in PARP protein cleavage at 5 uM after 24 hrs by Western blot analysis; assay type: functional, cell-based; how it was run: as §3
[23] = tested on: A549; assay: Cell cycle arrest in human A549 cells assessed as accumulation at G2/M phase at 5 uM after 48 hrs by flow cytometry (reference value: 25.4 %); assay type: functional
[24] = tested on: A549; assay: Induction of apoptosis in human A549 cells assessed as necrotic cells at 3 uM after 24 hrs by annexin V/PI staining-based FACS analysis (reference value: 2.8 %)
[25] = tested on: MIA PaCa-2; assay: Ratio of KYS05090 IC50 to compound IC50 for human MIAPaCa2 cells after 48 hrs by MTT assay; assay type: functional
[26] = tested on: A549; assay: Cell cycle arrest in human A549 cells assessed as accumulation at G0/G1 phase at 5 uM after 24 hrs by flow cytometry (reference value: 53.1 %); assay type: functional
[27] = tested on: A549; assay: Induction of apoptosis in human A549 cells assessed as early apoptotic cells at 1 uM after 24 hrs by annexin V/PI staining-based FACS analysis (reference value: 2.6 %)
[28] = tested on: A549; assay: Induction of apoptosis in human A549 cells assessed as viable cells at 1 uM after 24 hrs by annexin V/PI staining-based FACS analysis (reference value: 91.1 %); conditions: A549, 24 h
[29] = tested on: A549; assay: Cell cycle arrest in human A549 cells assessed as accumulation at sub-G1 phase at 5 uM after 48 hrs by flow cytometry (reference value: 4.9 %); assay type: functional
[30] = molecular target: T1, Voltage-dependent T-type calcium channel subunit alpha-1G; assay: Inhibition of T-type CaV3.1 channel (unknown origin) expressed in HEK293 cells assessed as inhibition of calcium current by whole cell patch-clamp method; assay type: cell-based
[31] = tested on: A549; assay: Cell cycle arrest in human A549 cells assessed as accumulation at G2/M phase at 5 uM after 24 hrs by flow cytometry (reference value: 21.6 %); assay type: functional
[32] = tested on: A549; assay: Cell cycle arrest in human A549 cells assessed as accumulation at G0/G1 phase at 10 uM after 24 hrs by flow cytometry (reference value: 53.1 %); assay type: functional
[33] = tested on: A549; assay: Cell cycle arrest in human A549 cells assessed as accumulation at S phase at 10 uM after 48 hrs by flow cytometry (reference value: 12.0 %); assay type: functional
[34] = tested on: A549; assay: Cell cycle arrest in human A549 cells assessed as accumulation at S phase at 10 uM after 24 hrs by flow cytometry (reference value: 17.6 %); assay type: functional
[35] = tested on: A549; assay: Cell cycle arrest in human A549 cells assessed as accumulation at G0/G1 phase at 10 uM after 48 hrs by flow cytometry (reference value: 57.8 %); assay type: functional
[36] = tested on: A549; assay: Cell cycle arrest in human A549 cells assessed as accumulation at G2/M phase at 10 uM after 24 hrs by flow cytometry (reference value: 21.6 %); assay type: functional
[37] = tested on: A549; assay: Cell cycle arrest in human A549 cells assessed as accumulation at G2/M phase at 10 uM after 48 hrs by flow cytometry (reference value: 25.4 %); assay type: functional
[38] = tested on: A549; assay: Cell cycle arrest in human A549 cells assessed as accumulation at sub-G1 phase at 10 uM after 24 hrs by flow cytometry (reference value: 7.8 %); assay type: functional
[39] = tested on: A549; assay: Cell cycle arrest in human A549 cells assessed as accumulation at sub-G1 phase at 10 uM after 48 hrs by flow cytometry (reference value: 4.9 %); assay type: functional

CN(C)CCCCCCN(C)C1=Nc2ccccc2C(CC(=O)NCc2ccccc2)N1c1ccc2ccccc2c1.Cl (stereo unspecified)
Ratio IC50 [1]: 2 | inhibition [2]: 26.4% | IC50 [3]: 5.44 µM | IC50 [4]: 2.54 µM

CN(C)CCN1CCN(C2=Nc3ccccc3C(CC(=O)NCc3ccccc3)N2c2ccc(C3CCCCC3)cc2)CC1.Cl (stereo unspecified)
Activity [5]: 12.8% | Activity [6]: 13.3% | Activity [7]: 3.2% | Ratio IC50 [1]: 2 | viability at 5 µM [8]: 53.4% | Activity [9]: 30.4% | Activity [10]: Active | Activity [11]: 15.8% | Activity [12]: 1.9% | inhibition [2]: 53.2% | inhibition [3]: Dose-dependent effect | IC50 [3]: 2.25 µM | Ratio IC50 [13]: 2 | Activity [14]: Active | Activity [15]: 4.6% | Activity [16]: 32.1% | Activity [17]: 1.3% | Activity [18]: 15.7% | viability at 3 µM [19]: 67.4% | inhibition [20]: Dose-dependent effect | IC50 [4]: 0.93 µM | Activity [21]: 2.5% | Activity [22]: Active | Activity [23]: 1.9% | Activity [24]: 0.3% | Ratio IC50 [25]: 2 | Activity [26]: 55.4% | Activity [27]: 2.5% | viability at 1 µM [28]: 91.8% | Activity [29]: 77.8% | IC50 [30]: 1.04 µM | Activity [31]: 16%

COCC(=O)O[C@]1(CCN(C)CCCc2nc3ccccc3[nH]2)CCc2cc(F)ccc2[C@@H]1C(C)C [MIBEFRADIL]
Activity [32]: 66.1% | Activity [33]: 12% | Activity [34]: 10.9% | Activity [35]: 66.8% | IC50 [3]: 24.8 µM | Activity [36]: 13.4% | Activity [37]: 11.2% | IC50 [4]: 18.4 µM | Activity [38]: 9.6% | Activity [39]: 10%

CC(C)c1ccc(N2C(N3CCN(CCN(C)C)CC3)=Nc3ccccc3C2CC(=O)NCc2ccccc2)cc1.Cl (stereo unspecified)
Ratio IC50 [1]: 2 | inhibition [2]: 39.2% | IC50 [3]: 7.57 µM | IC50 [4]: 3.02 µM

CN(C)CCN1CCN(C2=Nc3ccccc3C(CC(=O)NCc3ccc([N+](=O)[O-])cc3)N2c2ccc(-c3ccccc3)cc2)CC1.Cl (stereo unspecified)
Ratio IC50 [1]: 2 | inhibition [2]: 38.1% | IC50 [3]: 4.69 µM | IC50 [4]: 2.18 µM

COc1ccc(CNC(=O)CC2c3ccccc3N=C(N(C)CCCCCCN(C)C)N2c2ccc3ccccc3c2)cc1.Cl (stereo unspecified)
Ratio IC50 [1]: 2 | inhibition [2]: 55.2% | IC50 [3]: 6.65 µM | IC50 [4]: 3.99 µM | IC50 [30]: 0.73 µM

CN(C)CCCCCN(C)C1=Nc2ccccc2C(CC(=O)NCc2ccccc2)N1c1ccc(-c2ccccc2)cc1.Cl.Cl (stereo unspecified)
Activity [5]: 8.8% | Ratio IC50 [1]: 2 | Activity [11]: 55.3% | inhibition [2]: 76.6% | IC50 [3]: 4.07 µM | Activity [15]: 0.6% | Activity [18]: 1.2% | IC50 [4]: 1.94 µM | Activity [23]: 0.1% | Activity [26]: 33.6% | Activity [29]: 98.1% | Activity [31]: 2.2%

CN(C)CCN1CCN(C2=Nc3ccccc3C(CC(=O)OCc3ccccc3)N2c2ccc(-c3ccccc3)cc2)CC1 (stereo unspecified)
Ratio IC50 [1]: 2 | inhibition [2]: 46.4% | IC50 [3]: 4.29 µM | IC50 [4]: 2.7 µM | IC50 [30]: 1.81 µM

CN(C)C(=O)NCCCN(C)C1=Nc2ccccc2C(CC(=O)NCc2ccc(F)cc2)N1c1ccc(-c2ccccc2)cc1.Cl (stereo unspecified)
Ratio IC50 [1]: 2 | inhibition [2]: 53.5% | IC50 [3]: 15 µM | IC50 [4]: 7.43 µM | IC50 [30]: 0.6 µM

CN(C)CCN1CCN(C2=Nc3ccccc3C(CC(=O)NCc3ccc(N(S(C)(=O)=O)S(C)(=O)=O)cc3)N2c2ccc(-c3ccccc3)cc2)CC1.Cl (stereo unspecified)
Ratio IC50 [1]: 2 | inhibition [2]: 64.3% | IC50 [3]: 20.7 µM | IC50 [4]: 16.1 µM | IC50 [30]: 0.52 µM
